In ChEMBL document CHEMBL5674890, “Selective inhibition of CBP/p300 HAT by A-485 results in suppression of lipogenesis and hepatic gluconeogenesis” (Cell Death Dis, 2020):
Activity calls are given as the source filed them. No cut-off for these calls is given here.

Assays:
Mus musculus [1] = test: Inhibition of lipogenesis in C57BL/6 mouse supplemented with normal chow diet assessed as decrease in PPARgamma mRNA expression at 20 mg/kg/day, ip administered for 1 week measured measured by RT-qPCR assay; format: functional, organism-based; conditions: time 1.0 weeks
How it was run: (§1)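 Eight-week-old male C57BL/6 mice on normal chow were given 20 mg·kg−1·day−1 ip daily for 7 days or vehicle. Epididymal WAT was collected. Lipogenic, adipogenic and fatty-acid-oxidation transcripts were quantified by Trizol extraction and SYBR Green RT-qPCR. FAS, ACC, PPARγ and C/EBPα protein were assessed by western blot. n = 5–9; mean ± SEM.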

Hepatocyte [2] = test: Inhibition of lipogenesis in mouse primary hepatocytes assessed as increase in MCAD mRNA expression at 3 uM in presence of 100 nM insulin and 5 to 25 mM glucose measured after 18 hrs by RT-qPCR assay; format: functional, cell-based
How it was run: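 Primary hepatocytes isolated from C57BL/6 mice by two-step perfusion. Cells incubated 18 h with 3 μM inhibitor, with 0 or 100 nM insulin and 5 or 25 mM glucose. Transcripts quantified by SYBR Green RT-qPCR after Trizol RNA extraction; proteins by western blot of lysates. Mean ± SEM.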

Hepatocyte [3] = test: Inhibition of glucogenesis in mouse primary hepatocytes stimulated with 100 uM 8-Br-cAMP assessed as decrease in PEPCK protein expression at 3 uM in presence of cAMP measured after 16 hrs by western blot
Mus musculus [4] = test: Inhibition of lipogenesis in C57BL/6 mouse supplemented with high-fat diet assessed as decrease in ChREBP mRNA expression at 20 mg/kg/day, ip administered for 1 week measured by RT-qPCR assay; format: functional, organism-based; conditions: time 1.0 weeks
How it was run: (§2)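 Male C57BL/6 mice were fed high-fat diet for 14 weeks from 5 weeks of age, then injected ip with 20 mg·kg−1·day−1 for 7 days or given vehicle. Epididymal and inguinal WAT were weighed, examined by H&E, and analysed. Transcripts were measured by Trizol/SYBR Green RT-qPCR; proteins by western blot. n = 5–9; mean ± SEM.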

Mus musculus [5] = test: Inhibition of lipogenesis in C57BL/6 mouse supplemented with normal chow diet assessed as decrease in PPARgamma protein expression at 20 mg/kg/day, ip administered for 1 week measured measured by western blot analysis; format: functional, organism-based; conditions: time 1.0 weeks; how it was run: as §1
Mus musculus [6] = test: Inhibition of lipogenesis in C57BL/6 mouse supplemented with high-fat diet assessed as decrease in SCD1 mRNA expression at 20 mg/kg/day, ip administered for 1 week measured by RT-qPCR assay; format: functional, organism-based; conditions: time 1.0 weeks; how it was run: as §2
Mus musculus [7] = test: Inhibition of lipogenesis in C57BL/6 mouse supplemented with normal chow diet assessed as decrease in SREBP-1c mRNA expression at 20 mg/kg/day, ip administered for 1 week measured by RT-qPCR assay; format: functional, organism-based; conditions: time 1.0 weeks; how it was run: as §1
Hepatocyte [8] = test: Inhibition of glucogenesis in mouse primary hepatocytes stimulated with 100 uM 8-Br-cAMP assessed as decrease in G6Pc mRNA expression at 3 uM measured after 8 hrs by RT-qPCR assay
Mus musculus [9] = test: Inhibition of lipogenesis in C57BL/6 mouse supplemented with high-fat diet assessed as decrease in PPARgamma protein expression at 20 mg/kg/day, ip administered for 1 week measured measured by western blot analysis; format: functional, organism-based; conditions: time 1.0 weeks; how it was run: as §2
Mus musculus [10] = test: Inhibition of lipogenesis in C57BL/6 mouse supplemented with normal chow diet assessed as decrease in ChREBP mRNA expression at 20 mg/kg/day, ip administered for 1 week measured by RT-qPCR assay; format: functional, organism-based; conditions: time 1.0 weeks; how it was run: as §1
Hepatocyte [11] = test: Inhibition of glucogenesis in mouse primary hepatocytes stimulated with 100 uM 8-Br-cAMP assessed as decrease in glucose production at 3 uM measured after 24 hrs; format: functional, cell-based
How it was run: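 Two-step-perfusion primary mouse hepatocytes pretreated 16 h with 100 nM dexamethasone. Then incubated 24 h in glucose-free DMEM with 1 mM pyruvate, 10 mM lactate, 0.25% BSA, 100 μM 8-Br-cAMP and 3 μM test agent. Medium glucose measured colorimetrically. Mean ± SEM, three independent experiments.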

Mus musculus [12] = test: Anti-obesity activity in C57BL/6 mouse supplemented with high fat diet assessed as improvement in glucose tolerance at 20 mg/kg/day, ip administered for 1 week measured by intraperitoneal glucose tolerance test; format: functional, organism-based; conditions: time 1.0 weeks
How it was run: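 High-fat diet mice (male C57BL/6, 14 weeks on HFD from 5 weeks of age), ip 20 mg·kg−1·day−1 for 7 days. 16 h fast, then glucose 2 g/kg body weight ip; blood glucose tracked during the test.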

Adipocyte = test: Inhibition of lipogenesis in mouse adipocytes isolated stromal vascular cells assessed as decrease in PPARgamma mRNA expression measured after 24 hrs by RT-qPCR assay; format: functional, cell-based
How it was run: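 Stromal vascular cells from inguinal WAT of C57BL/6 mice, grown in DMEM/F12 + 10% FBS at 37 °C, 10% CO2. At confluence, induced 48 h with 5 μg/ml insulin, 1 μM dexamethasone, 0.5 mM isobutylmethylxanthine, then 6 days in 5 μg/ml insulin; fully differentiated day 8. Mature adipocytes exposed to inhibitor 24 h. Total RNA by Trizol, SYBR Green RT-qPCR; protein by western blot.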

Mus musculus [13] = organism: Mus musculus; test: Inhibition of glucogenesis in mouse assessed as decrease in hepatic C/EBPalpha protein expression measured by western blot analysis; format: functional, organism-based
How it was run: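 Livers from vehicle- or treated mice (ip 20 mg·kg−1·day−1 for 7 days) homogenized in lysis buffer; FOXO1 and C/EBPα analysed by western blot.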

Mus musculus [14] = test: Anti-obesity activity in 16 hrs fasted C57BL/6 mouse supplemented with normal chow diet assessed as decrease in fasting blood glucose at 20 mg/kg/day, ip administered for 1 week; format: functional, organism-based; conditions: time 1.0 weeks
How it was run: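 8-week-old male C57BL/6 mice on normal chow, ip 20 mg·kg−1·day−1 for 7 days. Blood glucose measured randomly fed or after 6 h or 16 h fasting, as the line states. Mean ± SEM, n = 5–9.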

Mus musculus [15] = test: Inhibition of lipogenesis in C57BL/6 mouse supplemented with normal chow diet assessed as decrease in LPL mRNA expression at 20 mg/kg/day, ip administered for 1 week measured measured by RT-qPCR assay; format: functional, organism-based; conditions: time 1.0 weeks; how it was run: as §1
Mus musculus [16] = test: Anti-obesity activity in C57BL/6 mouse supplemented with normal chow diet assessed effect on total lean mass at 20 mg/kg/day, ip administered for 1 week measured by EchoMRI live analysis; format: functional, organism-based; conditions: time 1.0 weeks
How it was run: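 Normal-chow male C57BL/6 mice, 8 weeks old, ip 20 mg·kg−1·day−1 daily for 7 days. Total lean and fat mass measured in live animals by EchoMRI. Mean ± SEM, n = 5–9.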

Mus musculus [17] = test: Inhibition of lipogenesis in C57BL/6 mouse supplemented with high-fat diet assessed as decrease in FABP4 mRNA expression at 20 mg/kg/day, ip administered for 1 week measured measured by RT-qPCR assay; format: functional, organism-based; conditions: time 1.0 weeks; how it was run: as §2
Mus musculus [18] = test: Inhibition of lipogenesis in C57BL/6 mouse supplemented with high-fat diet assessed as decrease in ACC mRNA expression at 20 mg/kg/day, ip administered for 1 week measured by RT-qPCR assay; format: functional, organism-based; conditions: time 1.0 weeks; how it was run: as §2
Hepatocyte [19] = test: Inhibition of lipogenesis in mouse primary hepatocytes assessed as decrease in ChREBP protein expression at 3 uM in presence of 100 nM insulin and 5 to 25 mM glucose measured after 18 hrs by western blot analysis; format: functional, cell-based

Structure (SMILES): CNC(=O)Nc1ccc2c(c1)CCS21OC(=O)N(CC(=O)N(Cc2ccc(F)cc2)[C@@H](C)C(F)(F)F)C1=O (stereo not given in full)
- inhibition (Mus musculus [1]): Active
- inhibition (Hepatocyte [2]): Active
- inhibition (Hepatocyte [3]): Active
- inhibition (Mus musculus [4]): Active
- inhibition (Mus musculus [5]): Active
- inhibition (Mus musculus [6]): Active
- inhibition (Mus musculus [7]): Active
- inhibition (Hepatocyte [8]): Active
- inhibition (Mus musculus [9]): Active
- inhibition (Mus musculus [10]): Active
- inhibition (Hepatocyte [11]): Active
- Activity (Mus musculus [12]): Active
- inhibition (Adipocyte): Active
- inhibition (Mus musculus [13]): Active
- Activity (Mus musculus [14]): Active
- inhibition (Mus musculus [15]): Active
- Activity (Mus musculus [16]): inactive
- inhibition (Mus musculus [17]): Active
- inhibition (Mus musculus [18]): Active
- inhibition (Hepatocyte [19]): Active
